Source: PubChem BioAssay (Johns Hopkins Ion Channel Center)
Only some compounds are listed: those with a hit (about 3.5% of all), similar ones and a draw of the others.
RGS4 block: inhibitors of human RGS4; 310,000 tested, 0.45% active; AID 463165; HEK293 M3R/RGS4 inducible, Fluo-4 calcium flux; hits give high values; triggered by carbachol at its EC20; B-score at 10 µM; P49798;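 active means B-score, a plate-corrected calcium signal, over three deviations above library mean, with baseline fluorescence within five deviations of library mean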;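 further: RGS4 expression induced by doxycycline in cells with stable M3 receptor; B-score is computed from the integrated fluorescence ratio over baseline after carbachol; higher B-score means a larger calcium signal and so more RGS4 inhibition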
Target sequence (P49798 whole entry, looked up): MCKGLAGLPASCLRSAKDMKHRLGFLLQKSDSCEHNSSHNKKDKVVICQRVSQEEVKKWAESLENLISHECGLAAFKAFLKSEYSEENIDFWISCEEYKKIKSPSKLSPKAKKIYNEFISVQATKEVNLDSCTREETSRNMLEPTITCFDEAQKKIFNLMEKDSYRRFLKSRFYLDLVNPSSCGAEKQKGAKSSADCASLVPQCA
MrgX1 PAM: allosterically activates human MrgX1 receptor signaling; B-score at 10 µM; MrgX1-HEK293, Fluo-4 calcium flux, FDSS; hits give high values; Q96LB2; AID 588675; 310,000 tested, 0.63% active;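 active means plate-corrected calcium response at least 3 library SD above typical, normal starting fluorescence, not activating the receptor alone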;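 further: compound read alongside a low EC10 to EC30 dose of BAM8-22 agonist; peak minus trough fluorescence over baseline measured at the second addition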
Target sequence (Q96LB2 whole entry, looked up): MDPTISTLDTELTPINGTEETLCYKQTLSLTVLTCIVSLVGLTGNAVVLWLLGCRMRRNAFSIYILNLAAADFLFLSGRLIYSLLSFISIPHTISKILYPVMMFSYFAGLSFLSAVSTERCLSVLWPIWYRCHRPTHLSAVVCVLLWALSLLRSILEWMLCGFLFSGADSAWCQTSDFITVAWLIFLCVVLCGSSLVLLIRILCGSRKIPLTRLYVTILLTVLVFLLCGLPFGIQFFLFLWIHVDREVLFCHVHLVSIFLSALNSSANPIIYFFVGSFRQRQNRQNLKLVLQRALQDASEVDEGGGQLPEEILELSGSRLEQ
RGS4 pot: potentiators or activators of RGS4; HEK293 M3R/inducible RGS4, carbachol calcium flux Fluo4; hits give low values; B-score at 10 µM; 310,000 tested, 0.92% active; AID 463111;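 active means B-score of the integrated calcium signal more than 4 SD below the library mean, with starting fluorescence not abnormally high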;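 further: negative B-score means reduced calcium response which marks RGS4 activation or potentiation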
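Reagent: ECmax carbachol challenge; Test system: M3R-expressing HEK293 line, RGS4 induced by doxycycline; Schedule: overnight RGS4 induction, 30 min dye load 37 °C, 20 min compound RT; Detection: calcium dye Fluo4 fluorescence; Read-out: Agonist-evoked peak-minus-minimum fluorescence over baseline, integrated ratio, B score.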
MrgX1 antag: human MrgX1 receptor antagonism, primary screen. MRGX1-HEK293 calcium flux, Fluo-4, BAM8-22 antagonism; hits give low values. B-score at 10 µM. 310,000 tested, 1.3% active. AID 588676. Q96LB2;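 active means calcium-response B-score plate-corrected more than 3 library SD below zero, starting fluorescence within 5 deviations, no agonist response on first addition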;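 further: peak minus trough fluorescence over baseline after final BAM8-22 challenge near maximal dose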
MrgX1 agonist: human MrgX1 receptor agonism, primary screen | Q96LB2 | MrgX1-HEK293 cells, Fluo-4 calcium fluorescence, agonist mode; hits give high values | B-score at 10 µM | 310,000 tested, 0.44% active | AID 588627;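 active means calcium response B-score plate-corrected fluorescence ratio at least 3 library SD, with starting fluorescence B-score inside 5 SD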
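Material – MrgX1-expressing HEK293 cells · Input – 15,000 cells seeded per well · Dosing – compound as first of three additions · Times – overnight seeding, then 1 h dark dye loading · Measured by – kinetic Fluo-4 NW fluorescence of intracellular calcium · Read-out – B-scored fluorescence response ratio · Benchmarks – positive and negative control wells on each plate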
Of the large screens only hits and unclear results are named; the others gave an inactive call.

CCN(C(=O)COC(=O)CSc1ccc(C)c(C)c1)C1CCS(=O)(=O)C1 (stereo not drawn)	none
O=C(NC1CCCC1)c1sc(=S)n2c1[nH]c(=O)c1ccccc12	MrgX1 agonist 60
CCOC(=O)C1=NN(C(=O)c2ccc(C)cc2)C(O)(c2ccc(Cl)cc2)C1 (stereo not drawn)	RGS4 pot -9.3, MrgX1 agonist 54
CCC12CC3CC(C1)CC(C(=O)NNC(N)=O)(C3)C2	none
CC12CCC3(CO)COC(c4ccccc4O1)C2C3 (stereo not drawn)	none
O=c1c2ccccc2nc(COc2ccccc2)n1/N=C/c1ccc(O)c(O)c1	RGS4 pot -7.7
CCOC(=O)CNC(=S)N1CCn2c(nc3ccccc32)C1	none
Cc1ccc2c(c1)C1(C)C(C(C)(C)N2C=O)C1(Cl)Cl (stereo not drawn)	MrgX1 PAM 13
CC(C)Cc1ccc(C(C)C(N)=NCCc2ccccc2)cc1 (stereo not drawn)	RGS4 pot -7.12
CCN(CC)c1ccc(/C=C(\C#N)C(=O)c2ccc(Br)cc2)cc1	MrgX1 agonist 30
COc1ccc(CCNC(=O)C(=O)NCC2OCCCN2S(=O)(=O)c2cc(C)ccc2C)cc1 (stereo not drawn)	none
CCOC(=O)c1ccccc1NC(=O)c1ccc(N(C)S(C)(=O)=O)cc1	none
COCC(=O)N1CCC(Oc2ccc(C(=O)NC(C)c3nc(C)sc3C)cc2)CC1 (stereo not drawn)	none
Cn1c(N2CCN(C(=O)Nc3ccc(F)cc3)CC2)nc2ccccc21	none
O=C(Nc1ccncc1)c1cc(-c2cccc(Br)c2)nc2ccccc12	none
NC(=O)c1ncn([C@@H]2O[C@H](CO)[C@@H](O)[C@H]2O)c1O	MrgX1 antag -9
Nc1cc(C(=O)O)c(N)c2c1C(=O)c1ccccc1C2=O	MrgX1 antag -5.7
CN(C)S(=O)(=O)c1ccc(C(=O)NCCN2C(=O)S/C(=C\c3cccnc3)C2=O)cc1	none
COc1cccc(C2=CC(c3ccc(N(C)C)cc3)n3ncnc3N2)c1 (stereo not drawn)	MrgX1 agonist 48
c1ccc(Cn2nnc3c(N4CCCC4)ncnc32)cc1	none
COc1ccc(-c2oc3ccccc3c2C(=O)OCc2ccccc2)cc1	MrgX1 PAM 8.1
COc1ccc(CN(C(=O)c2cc3ccccc3oc2=O)C2CCS(=O)(=O)C2)cc1 (stereo not drawn)	none
Cc1ccc(C)c(C(=O)CSc2nnc(C)s2)c1	none
O=C(O)c1cccc(CN2C(=O)S/C(=C/c3ccccc3[N+](=O)[O-])C2=O)c1	MrgX1 PAM 11
O=C(CSc1ccc(-c2nc3ccccc3[nH]2)cn1)Nc1ccc(S(=O)(=O)N2CCCC2)cc1	RGS4 pot -7.1
COc1ccc(/C=N/NC(=O)COc2ccc3ccccc3c2)c(C(=O)O)c1OC	MrgX1 antag -5.4
CC(C)c1ccc2c(c1)C(N1CCNCC1)Cc1ccc(F)cc1S2 (stereo not drawn)	RGS4 pot -8.7
Nc1ncn(C2O[C@H](CO)[C@@H](O)[C@H]2O)c(=O)n1 (stereo partly drawn)	none (no result: RGS4 block, RGS4 pot)
CC1CCN(CCOCCOc2ccc(Br)cc2Cl)CC1	RGS4 pot -7.2
CC1CCN(C2CCN(S(=O)(=O)c3ccc(F)cc3)CC2)CC1	none
N#C/C(=C/c1ccc(C(=O)O)cc1)C(=O)Nc1ccccc1	none
CCCCCCc1cc2cc(C(N)=O)c(=N)oc2cc1O	RGS4 pot -8.1
CC(=O)C(C(C)=O)c1cc(NS(=O)(=O)c2ccccc2)ccc1NS(=O)(=O)c1ccccc1	MrgX1 PAM 13
N/C(=N\OC(=O)c1ccccc1)c1ccn[nH]1	none
CCOC(=O)C1(CCOc2ccccc2)CCN(Cc2ccc(OC)c(COC)c2)CC1	MrgX1 antag -4.68
Cc1ccc(S(=O)(=O)NC(C)C(=O)NC2CCCCCC2)cc1 (stereo not drawn)	RGS4 pot -7.24
Cc1ccc(-c2nc(S(=O)(=O)c3ccc(C)cc3)c(SCC(N)=O)o2)cc1	none
Cc1cc(/C=C2\C(=N)N3C(SCc4ccccc4)=NSC3=NC2=O)c(C)n1Cc1ccccc1	none
COc1ccc(N2CCN(c3nc(Cl)nc(Nc4ccc(F)cc4)n3)CC2)cc1	none
O=C(CSc1ccccn1)Nc1ccc(NC(=O)CSc2ccccn2)cc1	none
COC(=O)c1cccc(-n2c(=O)n(Cc3ccccc3)c(=O)c3[nH]cnc32)c1C	none
COc1ccc(OC)c(Nc2nc(N(C)c3ccccc3)nc(N)c2[N+](=O)[O-])c1	RGS4 pot -8.1
CCCc1cc(=O)oc2cc(OC(=O)CN3C(=O)NC4(CCCC4)C3=O)ccc12	MrgX1 antag -8.6
CCOC(=O)N1CCN(c2nc(-c3cccs3)nc3ccccc23)CC1	RGS4 pot -7.3
Cc1ccc(-c2ccc(/C=N\NC(=O)c3cc4c(ccc5ccccc54)o3)o2)cc1[N+](=O)[O-]	none
Cc1cc(Nc2cccc(F)c2)nc(-c2ccccc2O)n1	none
Cc1ccnc(NC(=O)CSc2ccc3c(c2)OCCO3)c1	RGS4 pot -7.3
Cc1c(CCOC(=O)c2ccccc2)sc[n+]1CC(=O)c1ccc(Br)cc1	RGS4 pot -7.86
COc1cccc(/C=N/n2c(N)nc3ccccc32)c1OC	none
CCOC(=O)C1=C(C)N(CC(C)C)C(=O)/C1=C\c1ccc(OCC(=O)Nc2ccccc2)cc1	RGS4 pot -7.1
CCOc1ccccc1NC(=O)C(C)SCc1ccccc1 (stereo not drawn)	none
CC(=O)Nc1ccc(C(=O)N/N=C/c2ccccc2OC(=O)c2ccc(Cl)cc2)cc1	RGS4 pot -7.3
CSc1ccc(CN2CCN(CC=C(C)C)C(CCO)C2)cc1 (stereo not drawn)	none
CCOc1ccc(NCc2cccn2-c2nnc(N3CCC(C(=O)NCCCN4C(C)CCCC4C)CC3)s2)cc1 (stereo not drawn)	RGS4 pot -7.62
CCCn1c(Oc2ccccc2)nc2c1c(=O)n(C)c(=O)n2C	none
O=C(N1CCN(c2ccccc2)CC1)C1(c2cccs2)CCOCC1	none
Cc1c2ccccc2nc2c(F)c(N(C)C)c(F)c(F)c12	MrgX1 antag -8.12
O=C(c1c(F)c(F)c(F)c(F)c1F)N1CCN(c2cccc(C(F)(F)F)c2)CC1	RGS4 pot -7.2
Cc1cc(/C=C2/NC(=O)NC2=O)c(C)n1-c1ccncc1	MrgX1 PAM 6.7
Cc1cccc(N2C(=O)c3ccc(C(=O)Nc4ccccn4)cc3C2=O)c1	none
O=C(Nc1ccc(Cl)c(C(F)(F)F)c1)[C@@H]1CC=C[C@@H]2CCN(Cc3ccccc3)C(=O)[C@@H]21	MrgX1 PAM 7.2
CC(=O)c1ccc(N2CCN(C(=O)C(=O)c3cn(CC(=O)N4CCCCCC4)c4ccccc34)CC2)cc1	none
COc1ccc(-c2nc(CS(=O)CC(=O)NCCN3CCCCC3C)c(C)o2)cc1OC (stereo not drawn)	none
Cc1ccc(NC(=O)c2cccnc2)cc1S(=O)(=O)N(C)C	none
Cc1ccc(CNC(=O)c2oc3ccc(S(=O)(=O)N4CCC5(CC4)OCCO5)cc3c2C)cc1	RGS4 pot -8.39
